What is called CC50 is the concentration that lowers cell viability or growth by half. High values mean better tolerance by the cells, low ones harm at low concentration. A word on the EC50: it is the concentration at which the effect is half-maximal.

A short description of data set [1]: Cytotoxicity against MDBK cells. The class given is cell-based, Bos taurus. The note with it: cattle. In outline: (§1)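 MDBK or Huh 5-2 cells seeded at 5 · 10³ cells/well in MEM-FCS; serial compound dilutions added 24 h later. Read-out OD490 nm, expressed as OD treated/OD untreated control.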
In another data set the test system is MDBK. Kind of data set: Selectivity index, ratio of CC50 for MDBK cells to EC50 for BVDV. The class given is functional.
Data set [2] in a line: Selectivity index, ratio of CC50 for Huh 5-2 cells to EC50 for HCV. Format: functional.
Data set [3] in a line: Cytotoxicity against Huh 5-2 cells. The settings on record: human. Format: cell-based. In outline: as §1
The subject of the next data set is Hepatitis C virus. Kind of data set: Antiviral activity against HCV in Huh 5-2 cells assessed as […]. The class given is functional, organism-based, Hepacivirus hominis. In outline:
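Huh 5-2 cells were seeded at 5×10³/well in complete DMEM with G418. After 24 h at 37 °C (5% CO₂), the medium was replaced with threefold serial compound dilutions in DMEM without G418 and incubated for 4 days. Values are means of 4–6 independent experiments.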
On the technique in general: Cytopathic effects are the visible damage that an infection or toxin causes in cultured cells.

The subject of data set [4] is Bovine viral diarrhea virus 1. Put plainly: Antiviral activity against BVDV in MDBK cells assessed as reduction of virus-induced cytopathic effect. The class given is functional, organism-based. The settings on record: Bovine viral diarrhea virus isolates and strains.

Activity calls are given as the source filed them. The rule behind the calls is not given here.

As to `Brc1ccc(Cn2ccc3nc(Cc4ccccc4)nc-3c2)cc1`, the CC50 in data set [1] was > 33 µM; in data set [3] it was > 132 µM. Further, the result in the data set on MDBK was inactive. In addition, the “Ratio CC50/EC50” value in data set [2] was >2. In addition, the EC50 in the data set with Hepatitis C virus was 79 µM; in data set [4], > 33 µM.

These data come from ChEMBL document CHEMBL1143779, “Antiviral 2,5-disubstituted imidazo[4,5-c]pyridines: from anti-pestivirus to anti-hepatitis C virus activity” (Bioorg Med Chem Lett, 2007).
